The results in this text go back to PubChem BioAssay AID1381 (University of Pittsburgh Molecular Library Screening Center, 2008).

About 1,000 (0.45%) of roughly 220,000 compounds were called active.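 The calls were made as follows: active = plate z-score of nuclear minus cytoplasmic receptor signal below a set negative limit, without overly bright fluorescence or cell loss (cut at about -3.5 in these data, passing the limit was not always enough); inactive = the rest, inconclusive results apart.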 This excerpt belongs to a sample that is enriched for actives.

This assay can be described thus: inhibitors of GR-EGFP nuclear translocation, primary screen, dynein cargo transport inhibitor project, imaging, high-content, 3617.4 mouse cells (AID 1381). Conditions: stimulated with dexamethasone, 1 µM. The method, boiled down: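 Buffer or medium: tet-free, stripped-serum medium; Also added: dexamethasone, 1.0 µM final; Technique: high-content fluorescence imaging after fixation; Times: 48 h induction, 1 h compound, 30 min dex at 37 °C; Read-out: per-cell GR-EGFP intensity, nucleus versus surrounding cytoplasmic ring, well-averaged.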

[1] abbreviates: measured here: cell count per field, at 20 µM.
Where [2] appears, read: measured here: cytoplasmic GR-EGFP intensity, at 20 µM, stronger effect = higher value.
Where [3] appears, read: measured here: nuclear GR-EGFP intensity, at 20 µM, stronger effect = lower value.

On to `CCN(CC)C(=O)CSC1c2ccccc2C(=O)N1c1ccccc1` (stereo not drawn), for which the z-score is, setting by setting: (at 20 µM, stronger effect = lower value) 2.73 (inactive); under setting [1], -1.62; under setting [2], -0.173; under setting [3], 0.99.

Turning to `Cc1[nH]c(=O)c(C(=O)/C=C/c2ccccc2)c2c1CCCC2`, the z-score is, setting by setting: (at 20 µM, stronger effect = lower value) -3.92 (active); under setting [1], 0.356; under setting [2], 0.353; under setting [3], -1.71.

In the case of `Cc1nn(C)c(Oc2ccccc2)c1[N+](=O)[O-]`, the z-score was -0.413 (inactive) (at 20 µM, stronger effect = lower value); 0.292 under setting [1]; -0.104 under setting [2]; 0.119 under setting [3].

On to `Cc1cccc(-n2cc(CN3CCN(C(=O)c4ncn[nH]4)CC3)c(-c3cccc(F)c3)n2)c1`, for which the z-score is 0.856 (inactive) (at 20 µM, stronger effect = lower value); -0.858 under setting [1]; -0.164 under setting [2]; 0.386 under setting [3].

With `CCOC(=O)C(=CNc1cccc(C)n1)C(=O)OCC`, the z-score was 0.995 (inactive) (at 20 µM, stronger effect = lower value); 0.752 under setting [1]; -0.214 under setting [2]; 0.879 under setting [3].

Take `CCN(Cc1nc2ccccc2c(=O)[nH]1)Cc1cc(=O)oc2cc(C)c(C)cc12`: the z-score is 0.712 (inactive) (at 50 µM, stronger effect = lower value); 0.798 (measured here: cell count per field, at 50 µM); -0.276 (measured here: cytoplasmic GR-EGFP intensity, at 50 µM, stronger effect = higher value); -0.426 (measured here: nuclear GR-EGFP intensity, at 50 µM, stronger effect = lower value).

Consider `O=S1(=O)CCC(NC(=S)SCc2ccccc2Br)C1` (stereo not drawn), for which the z-score runs as follows: (at 20 µM, stronger effect = lower value) -3.97 (active); under setting [1], -0.868; under setting [2], 1.57; under setting [3], -1.78.

Regarding `Cc1ccc(/C=N/NC(=S)NC2CCCCC2)o1`, the z-score is -0.738 (inactive) (at 20 µM, stronger effect = lower value); -0.0991 under setting [1]; -0.777 under setting [2]; -0.608 under setting [3].

For `CCOC(=O)C(=Cc1ccccc1OC)C(=O)OCC`, the z-score reads like this: (at 20 µM, stronger effect = lower value) -5.08 (active); under setting [1], 0.0073; under setting [2], 1.43; under setting [3], -2.52.

Take `O=c1[nH][nH]c(=O)c2cc(N3CCCC3)ccc12`: the z-score reads like this: (at 20 µM, stronger effect = lower value) -0.37 (inactive); under setting [1], 0.302; under setting [2], -0.256; under setting [3], 0.0156.

`O=C(/C=C/c1ccccc1)c1ccccc1O`: the z-score reads like this: (at 20 µM, stronger effect = lower value) -0.596 (inactive); under setting [1], 0.171; under setting [2], -0.18; under setting [3], 0.0198.

On to `CCc1cccc(NC(=O)CCC(=O)O)c1`, for which the z-score runs as follows: (at 20 µM, stronger effect = lower value) 0.674 (inactive); under setting [1], -0.0336; under setting [2], -0.309; under setting [3], -0.143.

Regarding `CCn1c(SCC(=O)Nc2nc(C)cs2)nnc1C(C)NC(=O)c1ccccc1` (stereo not drawn), the z-score by setting is: (at 20 µM, stronger effect = lower value) 0.931 (inactive); under setting [1], -0.274; under setting [2], -0.247; under setting [3], -0.608.

Consider `Cc1ccc(O)c(CCc2ccccc2)n1`, for which the z-score is 0.491 (inactive) (at 20 µM, stronger effect = lower value); -0.946 under setting [1]; -0.202 under setting [2]; 0.586 under setting [3].

As to `Cc1ccc(S(=O)(=O)N(C)c2ccc(OCC(=O)NC3=NCCS3)cc2)cc1`, the z-score is, setting by setting: (at 20 µM, stronger effect = lower value) 0.77 (inactive); under setting [1], -1.53; under setting [2], 0.171; under setting [3], 1.46.

Turning to `COc1cccc(C(=O)Oc2cc(C)[nH]c(=O)c2[N+](=O)[O-])c1`, the z-score (at 20 µM, stronger effect = lower value) is 1.66 (inactive); the z-score under setting [1] was determined as -1.05; the z-score under setting [2] is -0.136; the z-score under setting [3] was 0.869.

For `O=C(/C=C/c1cnc2ccccc2n1)NC1CCCCCC1`, the z-score is, setting by setting: (at 20 µM, stronger effect = lower value) 0.072 (inactive); under setting [1], -0.372; under setting [2], -0.262; under setting [3], -0.0867.
